# Measured values as given in ChEMBL document CHEMBL1926514, “Pyridobenzothiazole derivatives as new chemotype targeting the HCV NS5B polymerase” (Bioorg Med Chem, 2012).
# Calls of active or inactive are those of the source. The rule behind the calls is not given here.
# What was measured:
# Hepatitis C virus [1] = assay: Inhibition of HCV genotype 1b recombinant NS5B Cdelta21 polymerase expressed in Escherichia coli assessed as [3H]UTP incorporation into RNA/RNA homopolymeric template (rA)40/(rU)20 at 10 uM after 40 mins by liquid scintillation counting in presence of increase concentration of UTP; details: Hepatitis C virus subtype 1b
# Procedure, shortened: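 NS5BΔC21 [³H]-UTP incorporation assay on (rA)40/(rU)20 at 25 °C for 40 min, with filter-binding scintillation read-out. Inhibition was measured at varying UTP concentrations; inhibitor was preincubated 5 min on ice with enzyme and RNA template.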
# Hepatitis C virus [2] = assay: Antiviral activity against HCV genotype 1b infected in human HuH5.2 cells assessed as inhibition of […] after 72 hrs by luciferase reporter gene assay; type: functional, organism-based, Hepacivirus hominis; details: Huh-5-2, 72 h
# Procedure, shortened: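 Four-step 1-to-5 dilution series were tested for 72 h at 37 °C, 5% CO₂. Cells were washed with PBS and lysed 5 min at room temperature, and luciferase luminescence was read as % of untreated controls. EC50 and EC90 came from dose–response curves; at least three independent experiments.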
# [3] = Cytotoxicity against human HuH5.2 cells after 72 hrs by MTS assay; type: cell-based, Huh-5-2
# Procedure, shortened: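 Metabolic activity was read as absorbance at 498 nm, with OD converted to % of untreated controls. CC50 came from the dose–response curve as 50% reduction of metabolic activity.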
# Hepatitis C virus [4] = assay: Inhibition of HCV genotype 1b recombinant NS5B Cdelta21 polymerase expressed in Escherichia coli assessed as [3H]UTP incorporation into RNA/RNA homopolymeric template (rA)40/(rU)20 after 40 mins by liquid scintillation counting; parameters: species or system Hepatitis C virus subtype 1b
# Procedure, shortened: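 E. coli-expressed NS5BΔC21 (genotype 1b), purified on DEAE and heparin columns, was used at 25–50 nM. Buffer: 50 mM Tris–HCl pH 8.0, 1 mM DTT, 0.25 mg/mL BSA, 0.25 mM MnCl₂, with (rA)40/(rU)20 primer/template. Inhibitor was preincubated 5 min on ice with enzyme and RNA, then [³H]-UTP (37 Ci/mmol) was added for 40 min at 25 °C. Product was captured on DE-81 filters and counted by scintillation. IC50 is the mean of at least three experiments.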
# Hepatitis C virus [5] = assay: Inhibition of HCV genotype 1b recombinant NS5B Cdelta21 polymerase expressed in Escherichia coli assessed as [3H]UTP incorporation into RNA/RNA homopolymeric template (rA)40/(rU)20 at 10 uM after 40 mins by liquid scintillation counting in presence of increase concentration of RNA primer/template; details: Hepatitis C virus subtype 1b
# Procedure, shortened: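 NS5BΔC21 [³H]-UTP incorporation assay on (rA)40/(rU)20 at 25 °C for 40 min, with DE-81 filter scintillation read-out. Inhibitor was held at a fixed subsaturating dose while the RNA primer/template was raised across two increasing doses; inhibitor was preincubated 5 min on ice with enzyme and RNA before UTP addition.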
SMILES,inhibition (Hepatitis C virus [1]),EC50 (Hepatitis C virus [2]) [µM],CC50 at 72 h [3] [µM],IC50 (Hepatitis C virus [4]) [µM],inhibition (Hepatitis C virus [5])
O=C(O)c1cc(-c2ccccc2)c(=O)n2c1S(=O)(=O)c1ccc(OC3CCCCC3)cc1-2,Active,55.8,> 100,19,inactive
O=C(O)c1cc(C2CCCCC2)c(=O)n2c1sc1ccc(OC3CCCCC3)cc12,Active,> 56.5,> 56.5,23,inactive
CC(C)CCOc1ccc2sc3c(C(=O)O)cc(-c4ccccc4)c(=O)n3c2c1,,54,55,> 40,
O=C(O)c1cc(-c2ccccc2)c(=O)n2c1sc1ccc(F)cc12,,> 100,> 100,> 40,
COc1ccc2c(c1)-n1c(c(C(=O)O)cc(-c3ccccc3)c1=O)S2(=O)=O,,89.7,> 100,> 40,
O=C(O)c1cc(-c2ccccc2)c(=O)n2c1sc1ccc(OC3CCCCC3)cc12,Active,> 100,> 100,11,inactive
CC(=O)c1cc(C(=O)O)c2sc3ccc(OC4CCCCC4)cc3n2c1=O,,> 100,> 100,> 40,
O=C(O)c1cc(C2CCCCC2)c(=O)n2c1sc1ccccc12,,53.5,> 100,> 40,
O=C(O)c1ccc(=O)n2c1sc1ccc(OC3CCCCC3)cc12,,> 100,> 100,> 40,
O=C(O)C1=CC(=C(c2ccc(O)c(C(=O)O)c2)c2ccc(O)c(C(=O)O)c2)C=CC1=O [AURINTRICARBOXYLIC ACID],,,,15,
O=C(O)c1cc(-c2ccccc2)c(=O)n2c1S(=O)(=O)c1ccc(F)cc1-2,,66,> 100,> 40,
COc1ccc2sc3c(C(=O)O)cc(-c4ccccc4)c(=O)n3c2c1,,51.2,51.8,> 40,
